Our source for the Ki and Selectivity values is ChEMBL document CHEMBL1148443, “Importance of phenolic address groups in opioid kappa receptor selective antagonists” (J Med Chem, 2004).

Structures are written as SMILES.

For test [1], the species on record is Cavia porcellus. In words: Functional antagonism was obtained by the ability of compound to inhibit stimulation of [35S]GTP gamma S binding produced by selective agonists U69,593 in guinea pig caudate membranes. (In general: Binding of GTPγS marks nucleotide exchange on a G protein.)
The species named for test [2] is Cavia porcellus. Kind of test: Functional antagonism was obtained by the ability of compound to inhibit stimulation of [35S]GTP gamma S binding produced by selective agonists DAMGO in guinea pig caudate membranes.
The species named for test [3] is Cavia porcellus. In words: Functional antagonism was obtained by the ability of compound to inhibit stimulation of [35S]GTP gamma S binding produced by selective agonists SNC-80 in guinea pig caudate membranes.
For test [4], the target named is Opioid receptors; delta & kappa (Homo sapiens) (UniProt P41145+P41143). In words: Selectivity of compound for delta opioid receptor to that of kappa opioid receptor. Type of test: protein assay.
The target of test [5] is Opioid receptors; mu & kappa (Homo sapiens) (UniProt P41145+P35372). In words: Selectivity of compound for mu opioid receptor to that of kappa opioid receptor. Type of test: protein assay.
Test [6] deals with Kappa-type opioid receptor (Cavia porcellus, UniProt P41144). Kind of test: Binding affinity of compound for Opioid receptor kappa 1 was determined using [3H]U-69593 as radioligand from guinea pig caudate. The gist of the method: (§1)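 Competitive binding assays. Mu and delta receptors came from rat brain membranes. Kappa receptors came from guinea pig caudate membranes.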
In test [7] the target is Delta-type opioid receptor (Rattus norvegicus, UniProt P33533). In words: Binding affinity of compound for opioid receptor delta 1 was determined using [3H]DADLE as radioligand from rat brain tissue. The gist of the method:
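Competitive binding assays. Mu and delta receptors came from rat brain membranes. Kappa receptors came from guinea pig caudate membranes. Test compounds displaced the receptor-selective radioligand.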

The target in the next test is Mu-type opioid receptor (Rattus norvegicus, UniProt P33535). Kind of test: Binding affinity of compound for Opioid receptor mu 1 was determined using [3H]DAMGO as radioligand from rat brain tissue. The gist of the method:
as §1

Chain of Opioid receptors; mu & kappa (Homo sapiens) (P35372 whole entry, looked up): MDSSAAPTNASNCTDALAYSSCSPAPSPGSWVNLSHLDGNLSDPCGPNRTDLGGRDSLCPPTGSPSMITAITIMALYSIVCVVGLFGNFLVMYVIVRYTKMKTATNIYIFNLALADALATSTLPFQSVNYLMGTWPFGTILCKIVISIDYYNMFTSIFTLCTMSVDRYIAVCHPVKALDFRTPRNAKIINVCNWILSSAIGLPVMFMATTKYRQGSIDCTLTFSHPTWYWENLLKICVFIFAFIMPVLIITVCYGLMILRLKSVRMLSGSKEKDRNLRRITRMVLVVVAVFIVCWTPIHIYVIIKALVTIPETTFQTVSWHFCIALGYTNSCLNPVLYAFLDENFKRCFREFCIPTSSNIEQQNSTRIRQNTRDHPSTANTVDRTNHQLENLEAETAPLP
Chain of Opioid receptors; mu & kappa (Homo sapiens) (P41145 whole entry, looked up): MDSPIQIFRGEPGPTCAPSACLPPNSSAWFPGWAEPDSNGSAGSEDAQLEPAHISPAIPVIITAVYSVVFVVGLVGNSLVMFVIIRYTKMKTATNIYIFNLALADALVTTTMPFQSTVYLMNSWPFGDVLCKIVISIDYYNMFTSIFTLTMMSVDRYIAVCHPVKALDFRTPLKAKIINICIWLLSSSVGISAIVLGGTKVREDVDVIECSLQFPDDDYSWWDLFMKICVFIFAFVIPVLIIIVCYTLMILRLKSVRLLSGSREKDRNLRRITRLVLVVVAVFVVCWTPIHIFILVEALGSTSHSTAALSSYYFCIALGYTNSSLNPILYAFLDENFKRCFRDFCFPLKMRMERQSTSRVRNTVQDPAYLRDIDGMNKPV
Chain of Opioid receptors; delta & kappa (Homo sapiens) (P41143 whole entry, looked up): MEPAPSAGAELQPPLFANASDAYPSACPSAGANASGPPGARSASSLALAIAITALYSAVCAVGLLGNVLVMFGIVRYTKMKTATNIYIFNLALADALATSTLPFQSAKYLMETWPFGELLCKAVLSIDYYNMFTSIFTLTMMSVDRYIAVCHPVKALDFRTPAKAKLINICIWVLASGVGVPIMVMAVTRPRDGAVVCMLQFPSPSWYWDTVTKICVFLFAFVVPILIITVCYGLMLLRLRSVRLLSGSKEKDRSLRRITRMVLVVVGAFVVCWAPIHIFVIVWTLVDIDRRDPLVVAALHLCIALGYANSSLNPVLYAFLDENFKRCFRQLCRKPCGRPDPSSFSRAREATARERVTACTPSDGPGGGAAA
Chain of Opioid receptors; delta & kappa (Homo sapiens) (P41145 whole entry, looked up): as the sequence (P41145 whole entry, looked up) above
Chain of Delta-type opioid receptor (P33533 whole entry): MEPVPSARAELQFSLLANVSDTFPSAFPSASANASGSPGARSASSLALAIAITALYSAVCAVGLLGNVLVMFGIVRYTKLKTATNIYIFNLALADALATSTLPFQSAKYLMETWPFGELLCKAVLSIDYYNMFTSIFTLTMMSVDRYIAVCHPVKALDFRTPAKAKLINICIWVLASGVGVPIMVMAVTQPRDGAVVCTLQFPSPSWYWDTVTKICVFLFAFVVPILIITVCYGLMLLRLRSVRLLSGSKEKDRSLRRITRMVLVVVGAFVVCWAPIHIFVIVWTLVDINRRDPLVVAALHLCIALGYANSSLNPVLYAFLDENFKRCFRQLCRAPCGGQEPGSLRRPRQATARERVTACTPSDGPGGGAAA
Chain of Kappa-type opioid receptor (P41144 whole entry): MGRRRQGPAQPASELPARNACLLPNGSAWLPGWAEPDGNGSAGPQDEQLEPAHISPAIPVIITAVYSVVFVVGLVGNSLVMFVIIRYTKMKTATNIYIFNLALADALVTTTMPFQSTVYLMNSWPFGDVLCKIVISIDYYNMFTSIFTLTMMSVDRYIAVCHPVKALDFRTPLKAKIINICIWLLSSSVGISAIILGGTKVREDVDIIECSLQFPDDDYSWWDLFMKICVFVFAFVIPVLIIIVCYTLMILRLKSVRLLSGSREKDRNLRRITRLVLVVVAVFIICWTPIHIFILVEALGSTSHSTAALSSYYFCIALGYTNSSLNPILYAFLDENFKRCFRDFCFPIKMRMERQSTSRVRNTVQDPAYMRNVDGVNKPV
Chain of Mu-type opioid receptor (P33535 whole entry): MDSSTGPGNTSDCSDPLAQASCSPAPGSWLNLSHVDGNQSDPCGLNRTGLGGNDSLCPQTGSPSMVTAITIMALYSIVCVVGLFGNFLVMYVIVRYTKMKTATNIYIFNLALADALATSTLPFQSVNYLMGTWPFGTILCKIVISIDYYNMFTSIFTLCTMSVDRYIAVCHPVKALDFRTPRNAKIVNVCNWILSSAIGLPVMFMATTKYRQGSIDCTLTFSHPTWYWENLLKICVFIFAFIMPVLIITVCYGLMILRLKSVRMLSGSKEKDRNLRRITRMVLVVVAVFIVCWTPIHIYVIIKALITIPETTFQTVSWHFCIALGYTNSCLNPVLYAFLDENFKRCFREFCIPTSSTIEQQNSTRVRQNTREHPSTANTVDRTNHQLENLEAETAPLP

Broadly, the Ki is the equilibrium dissociation constant of an inhibitor or competing ligand from its target. A lower Ki goes with a stronger hold on the target. Consider `Oc1ccc2c3c1O[C@H]1c4[nH]c5c(c4C[C@@]4(O)[C@@H](C2)N(CC2CC2)CC[C@]314)C[C@@]1(O)[C@H]2Cc3ccc(O)c4c3[C@@]1(CCN2CC1CC1)[C@H]5O4` (relative stereo) [NORBINALTORPHIMINE], for which the figures for the inhibition constant Ki in the test filed under Cavia porcellus [1] and in the test filed under Cavia porcellus [2] were 0.038 nM and 16.7 nM, respectively.
For `CC(C)[C@@H](CN1CC[C@@](C)(c2cccc(O)c2)[C@@H](C)C1)NC(=O)CCc1ccc(O)cc1`, the inhibition constant (Ki) in the test listed under Cavia porcellus [3] amounted to 450 nM; in the test listed under Cavia porcellus [1], 4.7 nM; in the test listed under Cavia porcellus [2], 7.25 nM. The Selectivity in test [4] was above 885; in test [5], 45.
On the same counts, the results for `CC(C)[C@@H](CN1CC[C@@](C)(c2cccc(O)c2)[C@@H](C)C1)NC(=O)[C@H]1Cc2ccc(O)cc2CN1` [JDTIC] are above 300 nM, 0.02 nM, 2.16 nM, 940 and 12.
Turning to `CC(C)[C@@H](CN1CC[C@@](C)(c2cccc(O)c2)[C@@H](C)C1)NC(=O)CCc1ccccc1`, the Selectivity was determined as 11 in test [4] and 2 in test [5]. Further, the values for the Ki (in test [6]; in test [7]; on Mu-type opioid receptor) were 446 nM, above 5050 nM and 946 nM, respectively.
With `Oc1ccc2c3c1O[C@H]1c4[nH]c5c(c4C[C@@]4(O)[C@@H](C2)N(CC2CC2)CC[C@]314)C[C@@]1(O)[C@H]2Cc3ccc(O)c4c3[C@@]1(CCN2CC1CC1)[C@H]5O4` [NORBINALTORPHIMINE], the Ki in test [6] was 1.33 nM; in test [7], 111 nM.
For `CC(C)[C@@H](CN1CC[C@@](C)(c2cccc(O)c2)[C@@H](C)C1)NC(=O)[C@H]1Cc2ccccc2CN1`, the inhibition constant (Ki) in the test filed under Cavia porcellus [3] was 213 nM; in the test listed under Cavia porcellus [1], 11.5 nM; in the test listed under Cavia porcellus [2], 68.6 nM. Besides, the Selectivity was above 2330 in test [4] and 369 in test [5].
